Sampled rows, rich in hits. Any-hit rate of the full collection: about 2.8%.
m5-HT2A agonist: activates the mouse 5-HT2A serotonin receptor; CHO-K1 mHTR2A beta-arrestin complementation, luminescence; percent of 30 µM serotonin response; activation, % at 7.6 µM; AID 624169; actives 0.66% (n = 360,000);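 active = activation above a run cutoff, the mean activation of all tested compounds plus 3 SD, cut at about 14% in these data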;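 note: 0% = plate median of compound wells and 100% = 30 µM serotonin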
Target sequence (P35363 whole entry, looked up): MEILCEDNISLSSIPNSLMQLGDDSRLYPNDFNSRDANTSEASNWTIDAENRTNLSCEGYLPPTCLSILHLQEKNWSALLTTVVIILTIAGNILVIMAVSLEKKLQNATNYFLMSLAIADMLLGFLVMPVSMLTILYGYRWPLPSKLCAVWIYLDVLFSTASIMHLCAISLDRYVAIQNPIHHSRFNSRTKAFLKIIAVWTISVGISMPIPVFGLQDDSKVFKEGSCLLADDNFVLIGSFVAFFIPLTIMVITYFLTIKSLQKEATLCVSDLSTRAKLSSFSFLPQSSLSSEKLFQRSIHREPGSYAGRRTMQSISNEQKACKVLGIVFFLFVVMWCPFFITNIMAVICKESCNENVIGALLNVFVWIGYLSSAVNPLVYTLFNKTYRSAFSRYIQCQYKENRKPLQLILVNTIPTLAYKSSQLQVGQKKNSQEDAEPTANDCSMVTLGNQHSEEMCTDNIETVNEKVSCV
MC4R ag barr: human MC4R agonism via beta-arrestin; U2OS MC4R beta-arrestin complementation, luminescence; percent of melanotan II response, DMSO zero; activation, % at 8.9 µM; actives 0.98% (n = 360,000);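 active = activation above a per-plate cutoff, the mean activation of sample wells on that plate plus 3 SD, cut at about 8% in these data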
EBI2 antag: blocks human EBI2 receptor beta-arrestin signaling; inhibition, % at 5 µM; EBI2 beta-arrestin recruitment, luminescence, 7a,25-OHC stimulated; P32249; AID 651636; actives 0.81% (n = 360,000); in the data active = inhibition above about 38%;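 note: enzyme fragment complementation signal reports receptor beta-arrestin coupling in cells; 0% = agonist plus DMSO wells and 100% = wells without agonist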
MC4R antagonist: antagonists of human melanocortin 4 receptor (MC4R); P32245; MC4R-expressing cells, MTII-stimulated cAMP, LANCE TR-FRET; inhibition, % at 6.5 µM; actives 0.48% (n = 360,000);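 active = inhibition above its plate's cutoff, the mean of tested wells on that plate plus 3 SD, cut at about 29% in these data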;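 note: 0% = Melanotan II alone and 100% = Melanotan II plus saturating MCL0020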
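Assay system: human MC4R-expressing U2OS cells; reagent: Melanotan II stimulation of cells; dosing: 6.5 µM single dose; timing: compound 30 min, challenge 1 h, detection 1 h; signal: TR-FRET cAMP assay; replicates: one well per compound, no replicates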
MC4R barr conf: human MC4R beta-arrestin agonism confirmation; shares compounds with MC4R ag barr; U2OS MC4R beta-arrestin recruitment, luminescence; scaled DMSO 0%, Melanotan II 100%; activation, % at 8.9 µM; actives 31% (n = 2,400); AID 602192;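 active = mean activation across replicates above the hit cutoff set in the earlier primary screen, cut at about 8% in these data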
MOR-DOR barr ag: OPRM1-OPRD1 heterodimer agonism counter-screen; U2OS PathHunter beta-arrestin, beta-gal luminescence; percent of deltorphin B response, DMSO zero; shares compounds with MC4R ag barr; actives 5.8% (n = 2,400); AID 602194; activation, % at 9.2 µM;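 active = mean activation across replicates exceeds the hit threshold derived in the earlier primary screen, cut at about 18% in these data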;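 note: 100% = deltorphin B at 0.9 µM final and 0% = DMSO alone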
* = called active by the depositor; / = no result given.

SMILES	m5-HT2A agonist	MC4R ag barr	EBI2 antag	MC4R antagonist	MC4R barr conf	MOR-DOR barr ag
Cc1sc2ncnc(N3CCC(C(=O)Nc4ccc(S(N)(=O)=O)cc4)CC3)c2c1C	-5	0	0	17	/	/
COc1ccc(-c2ccc(-c3noc(-c4cccs4)n3)c(OC)n2)cc1	3	17*	28	-1	5	1
O=C(c1ccccc1NS(=O)(=O)c1cccc(C(F)(F)F)c1)N1CCc2ccccc21	4	10*	-6	16	1	6
COC(=O)c1cccc(NC(=O)c2nn(C(C)C)c(=O)c3ccccc23)c1	-2	14*	-14	3	0	3
CCOC(=O)c1sc2nc(NC(=O)C3CC3)sc2c1C	1	3	-4	9	/	/
COc1ccc(N2CC(O)=C(c3nc(-c4ccccc4)cs3)C2=N)cc1	-2	19*	-7	8	8	4
CC1(Cc2ccc(Cl)cc2)C(=O)Nc2c(Cl)cccc21 (stereo not given)	-8	-1	-1	12	/	/
C=C(C)CNC(=S)NNC(=O)CCn1c2cc(Cl)ccc2c2ccc(Cl)cc21	2	2	-16	15	/	/
COCCNc1nc(NCCOC)c2sc(-c3ccccc3)cc2n1	-5	-1	12	2	/	/
COc1cccc(C(C)(O)c2nc(-c3cc(F)cc(F)c3)cs2)c1 (stereo not given)	0	2	12	-5	/	/
COc1ccc(NC(=O)CN2CCC(C)CC2)c([N+](=O)[O-])c1	5	0	0	2	/	/
O=C(NC(=S)Nc1ccc(N2CCOCC2)cc1)c1ccc(Cl)cc1	-2	14*	6	2	2	2
Cc1ccc(Cn2cc(CN3CC(N4CCN(C5CCN(C)CC5)CC4)CS3(=O)=O)nn2)cc1 (stereo not given)	-6	/	-11	/	/	/
COc1ccc(/C=C/C(=O)Nc2ccccc2C(F)(F)F)cc1	0	3	-4	21	/	/
O=C(COc1ccccc1[N+](=O)[O-])Nc1ccc2c(c1)CCC2	-9	13*	5	2	2	3
CCOC(=O)c1cc(-c2ccccc2)sc1NC(=O)CSc1nnc(N)s1	-2	11*	6	23	3	7
C/C(=N\NC(=O)Nc1ccccc1)c1ccc2ccccc2c1	-4	21*	12	0	4	6
CC(C)c1ccc(NC(=S)NCc2ccc3c(c2)OCO3)cc1	0	12*	-1	9	1	6
N=C(N)c1ccc(N=Nc2c(O)ccc3c2[nH]c2ccccc23)cc1	-4	10.0*	2	0	10*	17
CCN(CC)c1ncnc2c1ncn2[C@H]1CN(Cc2ccc3c(c2)OCO3)C[C@@H](CO)O1	2	-1	-5	4	/	/
c1ccc(Cc2nnc(-c3ccccc3)o2)cc1	1	15*	-18	4	25*	19*
O=C(c1ccccc1NS(=O)(=O)c1ccc(F)cc1)N1CCc2ccccc21	-1	4	-2	19	/	/
CCNC(=O)C1(C)CCN(C(=O)c2cc(F)ccc2C)C1 (stereo not given)	5	1	-2	6	/	/
O=C(Nc1cccc([N+](=O)[O-])c1)c1ccc(-c2ccccc2)cc1	-5	39*	0	9	6	25*
Cc1cccc(N(C)c2cc(-c3ccc(F)cc3)nc3ccnn23)c1	-6	-1	7	6	/	/
COc1ccc(OC)c(NC(=O)COC(=O)c2cc3c(s2)CCC3)c1	2	20*	-5	12	7	7
CCCOc1c(Br)cc(C(=O)OCC(=O)NC(=O)c2cccn2C)cc1OC	-12	18*	7	1	8.6*	7
O=C(/C=C/c1ccc(Cl)cc1)NC(=S)Nc1ccc(N2CCOCC2)c(Cl)c1	2	15*	7	11	7	5
CCc1ccc(NC(=O)C(C)OC(=O)Cn2[nH]c(=O)c3ccccc3c2=O)cc1 (stereo not given)	1	1	3	-1	/	/

Screens from PubChem BioAssay.
